MsrA inhibitor = inhibits bovine methionine sulfoxide reductase A; 0.75% of 360,000 active; inhibition, % at 15.5 µM; AID 651718; purified bovine MsrA, absorbance read-out; in the data active = inhibition above about 4.5%
MC4R antag cAMP = human MC4R antagonism in cAMP assay. P32245. MC4R-expressing cells, MTII-stimulated cAMP, LANCE TR-FRET. inhibition, % at 6.5 µM. 0.48% of 360,000 active. AID 540295;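 active = inhibition above its plate's cutoff, the mean of tested wells on that plate plus 3 SD, cut at about 29% in these data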
Target sequence (P32245 whole entry, looked up): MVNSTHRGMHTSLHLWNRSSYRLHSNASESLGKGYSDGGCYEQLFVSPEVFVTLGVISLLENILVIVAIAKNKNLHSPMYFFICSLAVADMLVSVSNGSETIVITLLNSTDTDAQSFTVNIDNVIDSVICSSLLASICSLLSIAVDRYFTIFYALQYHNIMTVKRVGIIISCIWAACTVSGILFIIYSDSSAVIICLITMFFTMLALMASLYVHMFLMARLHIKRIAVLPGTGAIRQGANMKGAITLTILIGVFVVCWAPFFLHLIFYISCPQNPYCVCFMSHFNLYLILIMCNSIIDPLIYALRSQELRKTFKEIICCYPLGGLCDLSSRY
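Assay system: U2OS cells stably expressing human melanocortin 4 receptor (MC4R) / Dosing: 6.5 µM / Timing: compound 30 min, challenge 1 h, detection 1 h / Measured by: Eu-cAMP/anti-cAMP TR-FRET, emission 671 nm / Replicates: singlicate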
MC4R barr agon = activates human MC4R beta-arrestin recruitment | P32245 | U2OS MC4R beta-arrestin complementation, luminescence; percent of melanotan II response, DMSO zero | activation, % at 8.9 µM | 0.98% of 360,000 active | AID 540308;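 active = activation above a per-plate cutoff, the mean activation of sample wells on that plate plus 3 SD, cut at about 8% in these data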
MsrA act = activators of bovine methionine sulfoxide reductase A; 0.3% of 360,000 active; purified bovine MsrA, absorbance read-out; activation, % at 10.6 µM; in the data active = activation above about 7.5%
U2OS cAMP counter = U2OS forskolin cAMP inhibition counter-screen | parental U2OS, LANCE TR-FRET | inhibition, % at 6.5 µM | 26% of 1,600 active | shares compounds with MC4R antag cAMP | AID 602193;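 active = mean inhibition over triplicates above the low-control well mean plus 3 SD, set per campaign, cut at about 13% in these data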;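 also: signal is single emission at 671 nm which falls as cellular cAMP rises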
MC4R cAMP antag = human MC4R cAMP antagonism confirmation. shares compounds with MC4R antag cAMP. MC4R-expressing cells, MTII-stimulated cAMP, TR-FRET. inhibition, % at 6.5 µM. 27% of 1,600 active. AID 602195; in the data active = inhibition above about 29%
Each line names hits and unclear results; the compound was inactive in the other large screens (follow-up assays come after a bar, where shown). Only some compounds are listed: those with a hit (about 2.3% of all), similar ones and a draw of the others.

O=C(O)c1cccc(N2C(=S)N=C(Nc3ccccc3)C23CCCCC3)c1	none
O=[N+]([O-])c1ccc(NN=C(C2CC2)C2CC2)c([N+](=O)[O-])c1	none
O=C(C(c1ccccc1)c1ccccc1)N1CCN(Cc2ccncc2)CC1	none
Cc1cccc(C(=O)Oc2ccc(/C=N/NC(=O)c3ccccc3O)cc2)c1	none
O=[N+]([O-])c1cc(S(=O)(=O)NCCN2CCOCC2)ccc1Cl	MC4R antag cAMP 28.9 | U2OS cAMP counter inactive | MC4R cAMP antag inactive
COC(=O)CSc1nnc(-c2ccc(S(=O)(=O)NCc3ccccc3Cl)cc2)o1	MC4R antag cAMP 36.1 | U2OS cAMP counter inactive | MC4R cAMP antag 40.3
Cc1cc(C)c(NC(=S)NC(=O)c2ccc(-c3ccccc3)cc2)c(C)c1	MC4R antag cAMP 32.0 | U2OS cAMP counter inactive | MC4R cAMP antag inactive
CC(=O)NC(CC(=O)OCC(=O)c1c(N)n(C)c(=O)n(C)c1=O)c1ccccc1 (stereo not drawn)	MC4R antag cAMP 30.0 | U2OS cAMP counter inactive | MC4R cAMP antag inactive
CSCCC(NC(=O)c1ccc([N+](=O)[O-])cc1Cl)C(=O)OCC(=O)NCCCc1ccccc1 (stereo not drawn)	MC4R antag cAMP 37.1 | U2OS cAMP counter 16.4 | MC4R cAMP antag 37.1
Cc1ccccc1CS(=O)(=O)c1nnc([C@H](CC(C)C)NC(=O)OC(C)(C)C)o1	MC4R antag cAMP 32.9 | U2OS cAMP counter inactive | MC4R cAMP antag inactive
Cc1ccc(NC(=O)NNC(=O)COc2ccc([N+](=O)[O-])cc2)cc1C	none
O=S1CC/C(=N\O)c2ccccc21 (stereo not drawn)	none
CN(CC(=O)O)S(=O)(=O)c1cc(Cl)ccc1Cl	none
Cc1ccc(Sc2ccc(NC(=O)c3ccc(S(C)(=O)=O)cc3Cl)cc2)cc1	MC4R antag cAMP 108.5 | U2OS cAMP counter 124.9 | MC4R cAMP antag active
O=C(Nc1ccc(F)cc1)c1cc(-c2ccccn2)nc2c(Cl)cccc12	MC4R antag cAMP 30.4 | U2OS cAMP counter 35.2 | MC4R cAMP antag 41.7
NNC(=O)CCc1nc2ccc(O)cc2[nH]1	none
NC(=O)c1c(-c2ccc(Cl)cc2Cl)csc1NC(=O)Cc1ccccc1	none
CN1CCN(C(=O)/C=C/c2cn(-c3ccccc3)nc2-c2ccc3c(c2)OCCO3)CC1	MC4R antag cAMP 36 | U2OS cAMP counter inactive | MC4R cAMP antag inactive
CCC(C)[C@H](NC(=O)N1CC(=O)Nc2ccccc21)C(=O)N1CCC(C(=O)O)CC1 (stereo partly drawn)	none
O=C(CCN1CCOCC1)c1ccc2c(c1)OCCO2	MC4R antag cAMP 30.3 | U2OS cAMP counter inactive | MC4R cAMP antag inactive
Cn1nccc1-c1coc2c(C(=O)N3CCOCC3)cccc12	none
NS(=O)(=O)c1ccc(CNC(=O)c2cc(-c3ccccn3)nc3ccc(Cl)cc23)cc1	MC4R antag cAMP 29.6 | U2OS cAMP counter inactive | MC4R cAMP antag inactive
COC(=O)COc1ccc2c(=O)c(-c3ccccc3)coc2c1	MC4R antag cAMP 44.3 | U2OS cAMP counter 28.3 | MC4R cAMP antag 52.3
CC(C)(C)c1ccc2c(c1)OC(C(=O)N/N=C\c1ccc(-c3cccc(C(=O)O)c3)o1)CO2 (stereo not drawn)	MC4R antag cAMP 29.2 | U2OS cAMP counter inactive | MC4R cAMP antag inactive
Cc1cc(-c2nnc(SCC(=O)Nc3ccccc3C)n2N)n[nH]1	none
CCN(C[C@H]1N[C@@](CC)(C(=O)OC)[C@H]2C(=O)N(Cc3ccccc3)C(=O)[C@@H]12)C(=O)c1ccc(C(C)(C)C)cc1	MC4R antag cAMP 41.3 | U2OS cAMP counter inactive | MC4R cAMP antag inactive
Nc1ccc(C23CC4CC(CC(O)(C4)C2)C3)cc1	none
CC(=O)C1=C(O)C(=O)N(c2ccccn2)C1c1cccc(F)c1 (stereo not drawn)	none
COc1ccc(CC(=O)Nc2cc3oc4ccccc4c3cc2OC)cc1	MC4R antag cAMP 29.4 | U2OS cAMP counter inactive | MC4R cAMP antag inactive
COc1cccc(CNC(=O)COC(=O)CCS(=O)(=O)c2ccc(C)cc2)c1	MC4R antag cAMP 30.1 | U2OS cAMP counter inactive | MC4R cAMP antag inactive
CCOC(=O)c1c(NC(=S)Nc2ccc(C)cc2)sc2c1CCC2	none
CCCOc1ccc(/C=C2\SC(N)=NC2=O)cc1OC	none
COc1c(F)cccc1C1=CC(=O)C[C@H](c2ccc(F)cc2)C1	none
C=CCSc1nnc(CNC(=O)c2ccccc2C)n1C(C)C	none
COC(=O)c1cccc(Cn2c(Cl)c(/C=N/NC(=O)c3ccco3)sc2=O)c1	none
Cc1[nH]nc(NCCO)c1[N+](=O)[O-]	none

Screens (PubChem)
